Test results: ChEMBL document CHEMBL3425404, “Structure-activity relationship in a purine-scaffold compound series with selectivity for the endoplasmic reticulum Hsp90 paralog Grp94” (J Med Chem, 2015)
The source made the active and inactive calls. The rule behind the calls is not given here.

Experiments:
Mus musculus = assay: Acute toxicity in nu/nu athymic mouse xenografted with human MDA-MB-468 cells at 150 mg/kg, ip; type: organism-based; design: dose 150 mg/kg, route intraperitoneal; details: in vivo
Procedure, shortened: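 MDA-MB-468 cells (1 × 10^7) were implanted sc in the right flank and allowed to grow. Tumour-bearing mice (n = 4) received 75 or 150 mg/kg ip and were followed for acute toxicity. Augmentin was given in the drinking water during therapy.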

Nucleic Acid = assay: Ratio of drug level in tumor to heart in nu/nu athymic mouse xenografted with human MDA-MB-468 cells at 75 mg/kg, ip measured at 24 hrs by LC-MS/MS analysis; type: ADME, organism-based; design: dose 75 mg/kg, route intraperitoneal; details: in vivo
Procedure, shortened: (§1)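 Mice bearing subcutaneous MDA-MB-468 breast tumors (1 × 10^7 cells in right flank) got a single 75 mg/kg ip dose, n = 4 per time point. They were sacrificed at 2 and 24 h. Drug in tumor, tissues and plasma was quantified by LC−MS/MS, and tumor-to-tissue or tumor-to-plasma ratios were computed. Mean ± error.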

[1] = Oral bioavailability in B6D2F1 mouse at 10 mg/kg by LC-MS/MS analysis; type: ADME, organism-based; details: in vivo
Procedure, shortened: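 Male B6D2F1 mice (n = 2 per time point, 20 total) got a single 10 mg/kg iv or oral dose in 30% captisol, 5 mM citrate pH 4.2. Plasma levels at sacrifice times were measured by LC−MS/MS, converted to molar assuming 1 g = 1 mL, and plotted versus time. Oral F was derived.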

[2] = target: Endoplasmin (Mus musculus) (UniProt P08113); assay: Inhibition of Grp94 in mouse RAW264.7 cells assessed as inhibition of CpG-induced TNFalpha production after 18 hrs by ELISA; type: cell-based
[3] = target: Heat shock protein HSP90 (Homo sapiens) (UniProt P07900+P08238); assay: Inhibition of HSP90 in human SKBR3 cells assessed as induction of HSP70 activity at 1 to 25 uM after 24 hrs by Western blot analysis; type: cell-based; details: SK-BR-3
Procedure, shortened: (§2)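 SKBr3 cells were treated 24 h with DMSO vehicle or compound, then lysed in RIPA with protease inhibitors. Lysate (5−50 μg) was run on SDS−PAGE and immunoblotted for HER2 or Hsp70, with β-actin as loading control. Detection was by HRP secondary and ECL, with densitometry. Blots are representative of triplicate experiments.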

[4] = target: Endoplasmin (Homo sapiens) (UniProt P14625); assay: Inhibition of Grp94 in HEK293T cells assessed as downregulation of TLR9 protein expression in post ER compartment after 24 hrs by confocal microscopic analysis; type: cell-based; details: HEK-293T
Procedure, shortened: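 HEK293T cells were transfected with HA-tagged human TLR9 and split onto chamber slides 24 h later. They were then treated 24 h at varying concentrations. Cells were fixed in 4% paraformaldehyde, permeabilized with Triton X-100 and blocked in 3% BSA. They were stained with anti-HA then Cy3 secondary, with DAPI. Imaging was by confocal microscopy, and fluorescence intensity was normalized to cell number.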

[5] = Plasma concentration in nu/nu athymic mouse xenografted with human MDA-MB-468 cells at 75 mg/kg, ip measured at 2 hrs by LC-MS/MS analysis; type: ADME, organism-based; design: dose 75 mg/kg, route intraperitoneal; procedure, shortened: as §1
[6] = Ratio of drug level in tumor to plasma in nu/nu athymic mouse xenografted with human MDA-MB-468 cells at 75 mg/kg, ip measured at 24 hrs by LC-MS/MS analysis; type: ADME, organism-based; design: dose 75 mg/kg, route intraperitoneal; procedure, shortened: as §1
[7] = target: Endoplasmin (Mus musculus) (UniProt P08113); assay: Inhibition of Grp94 in mouse differentiated C2C12 cells assessed as inhibition of IGF-2 secretion after 24 hrs by ELISA; type: cell-based
Procedure, shortened: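 C2C12 mouse myoblasts were shifted to differentiation medium (DMEM, 2% horse serum) and treated 24 h with compounds. Medium was captured overnight at 4 °C on anti-IGF-II ELISA plates and detected with biotinylated antibody, HRP-streptavidin and TMB. A450 was read, and IGF-II was quantified against a recombinant IGF-II standard curve.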

Homo sapiens [8] = species on record: Homo sapiens; assay: Selectivity ratio of IC50 for recombinant Trap1 (unknown origin) to IC50 for recombinant Grp94 (unknown origin)
RAW264.7 = assay: Inhibition of HSP90 in mouse RAW264.7 cells assessed as inhibition of LPS-induced TNFalpha production at 2 to 16 uM after 18 hrs by ELISA; type: cell-based
Homo sapiens [9] = species on record: Homo sapiens; assay: Selectivity ratio of IC50 for recombinant Hsp90beta (unknown origin) to IC50 for recombinant Grp94 (unknown origin)
[10] = target: Endoplasmin (Homo sapiens) (UniProt P14625); assay: Inhibition of Grp94 in human SKBR3 cells overexpressing HER2 assessed as degradation of HER2 at 1 to 25 uM after 24 hrs by Western blot analysis; type: cell-based; details: SK-BR-3; procedure, shortened: as §2
[11] = Drug uptake in tumor of nu/nu athymic mouse xenografted with human MDA-MB-468 cells at 75 mg/kg, ip measured at 2 hrs by LC-MS/MS analysis; type: ADME, organism-based; design: dose 75 mg/kg, route intraperitoneal; details: read-out: Drug uptake; procedure, shortened: as §1
[12] = Binding affinity to full length yeast His-tagged Hsp90 (1 to 709) overexpressed in Escherichia coli BL21 Star (DE3) by tryptophan fluorescence assay; design: species or system Saccharomyces cerevisiae
Endoplasmin = Endoplasmin (Canis lupus familiaris, UniProt P41148); assay: Binding affinity to canine full-length His-tagged GRP94 (28 to 754 residues lacking 287 to 327 residues) expressed in Escherichia coli by tryptophan fluorescence assay
Sequence of Endoplasmin (P41148 22-804 limits assumed): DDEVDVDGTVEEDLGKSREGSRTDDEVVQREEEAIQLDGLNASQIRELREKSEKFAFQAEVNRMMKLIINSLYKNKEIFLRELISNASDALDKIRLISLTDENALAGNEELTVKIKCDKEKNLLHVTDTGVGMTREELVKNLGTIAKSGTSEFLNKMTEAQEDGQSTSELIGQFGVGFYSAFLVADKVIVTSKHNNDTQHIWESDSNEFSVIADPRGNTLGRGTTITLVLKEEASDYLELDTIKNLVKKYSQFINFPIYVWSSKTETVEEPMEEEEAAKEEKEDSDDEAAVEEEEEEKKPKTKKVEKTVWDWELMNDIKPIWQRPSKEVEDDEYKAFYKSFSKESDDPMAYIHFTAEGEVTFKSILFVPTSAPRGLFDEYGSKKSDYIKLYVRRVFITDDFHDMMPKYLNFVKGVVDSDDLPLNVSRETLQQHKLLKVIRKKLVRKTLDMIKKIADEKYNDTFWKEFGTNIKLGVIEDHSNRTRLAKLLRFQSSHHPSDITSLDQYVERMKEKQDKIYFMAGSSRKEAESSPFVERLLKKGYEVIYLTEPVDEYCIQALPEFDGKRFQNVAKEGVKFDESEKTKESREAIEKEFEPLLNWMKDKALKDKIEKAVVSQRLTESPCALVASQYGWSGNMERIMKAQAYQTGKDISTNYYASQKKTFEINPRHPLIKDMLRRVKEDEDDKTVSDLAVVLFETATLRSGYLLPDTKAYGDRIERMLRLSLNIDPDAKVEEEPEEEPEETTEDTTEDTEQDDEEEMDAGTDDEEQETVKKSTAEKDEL

Sequence of Endoplasmin (Homo sapiens) (P14625 whole entry): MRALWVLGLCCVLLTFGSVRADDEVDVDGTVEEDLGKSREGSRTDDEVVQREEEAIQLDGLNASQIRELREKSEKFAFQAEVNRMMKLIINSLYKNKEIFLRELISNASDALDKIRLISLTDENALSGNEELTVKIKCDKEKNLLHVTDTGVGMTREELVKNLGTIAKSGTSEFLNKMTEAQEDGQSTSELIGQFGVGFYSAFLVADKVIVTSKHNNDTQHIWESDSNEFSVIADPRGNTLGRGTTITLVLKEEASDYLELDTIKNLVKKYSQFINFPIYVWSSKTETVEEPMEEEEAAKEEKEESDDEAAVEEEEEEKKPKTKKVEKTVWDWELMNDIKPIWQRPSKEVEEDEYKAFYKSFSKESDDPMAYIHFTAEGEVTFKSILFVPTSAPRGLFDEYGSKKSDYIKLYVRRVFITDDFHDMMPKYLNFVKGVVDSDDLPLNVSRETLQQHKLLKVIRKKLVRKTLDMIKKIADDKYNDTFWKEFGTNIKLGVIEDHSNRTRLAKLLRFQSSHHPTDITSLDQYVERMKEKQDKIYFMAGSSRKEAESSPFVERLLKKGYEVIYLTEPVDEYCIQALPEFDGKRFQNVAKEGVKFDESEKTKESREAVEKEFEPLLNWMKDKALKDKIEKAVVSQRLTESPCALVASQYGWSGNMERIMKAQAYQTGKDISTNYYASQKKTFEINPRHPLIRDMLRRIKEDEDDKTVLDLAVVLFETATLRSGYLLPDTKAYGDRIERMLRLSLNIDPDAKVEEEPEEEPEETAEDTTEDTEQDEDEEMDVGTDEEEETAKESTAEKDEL
Sequence of Endoplasmin (Mus musculus) (P08113 whole entry): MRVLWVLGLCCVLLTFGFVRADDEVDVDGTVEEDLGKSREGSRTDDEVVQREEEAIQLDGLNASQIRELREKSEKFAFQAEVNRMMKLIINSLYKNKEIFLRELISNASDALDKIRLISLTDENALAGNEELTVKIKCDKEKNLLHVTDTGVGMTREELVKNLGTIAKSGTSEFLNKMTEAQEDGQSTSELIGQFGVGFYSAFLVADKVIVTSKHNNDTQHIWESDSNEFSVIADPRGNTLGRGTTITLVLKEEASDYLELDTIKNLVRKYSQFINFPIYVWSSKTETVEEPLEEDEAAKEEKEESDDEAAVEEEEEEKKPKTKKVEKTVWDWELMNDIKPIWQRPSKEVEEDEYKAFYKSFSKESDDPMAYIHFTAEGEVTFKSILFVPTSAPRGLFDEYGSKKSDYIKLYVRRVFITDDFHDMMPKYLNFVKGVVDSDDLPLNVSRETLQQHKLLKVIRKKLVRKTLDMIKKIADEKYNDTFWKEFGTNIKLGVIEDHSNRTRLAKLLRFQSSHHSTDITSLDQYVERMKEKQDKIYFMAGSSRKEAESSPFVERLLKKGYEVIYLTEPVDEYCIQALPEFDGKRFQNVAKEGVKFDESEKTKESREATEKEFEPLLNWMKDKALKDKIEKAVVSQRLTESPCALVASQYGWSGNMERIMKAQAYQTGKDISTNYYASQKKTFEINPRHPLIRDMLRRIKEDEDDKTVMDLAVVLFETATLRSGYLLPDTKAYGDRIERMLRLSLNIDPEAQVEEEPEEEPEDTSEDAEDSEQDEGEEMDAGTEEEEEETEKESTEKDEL

Q: Which results are given for CC(C)NCCCn1c(Sc2cc(Cl)cc(Cl)c2)nc2c(N)ncnc21?
A: Activity (Mus musculus): Non-toxic; Ratio (Nucleic Acid): 100; bioavailability [1]: 80%; inhibition [2]: Dose-dependent effect; inhibition [3]: inactive; inhibition [4]: Dose-dependent effect; concentration at 2 h [5]: 100 µM; Kp at 24 h [6]: 200; inhibition [7]: Dose-dependent effect; Ratio IC50 (Homo sapiens [8]): 33; inhibition (RAW264.7): inactive; Ratio IC50 (Homo sapiens [9]): > 100; inhibition [10]: Active; concentration at 2 h [11]: 850 µM

Q: Which results are given for COC(=O)c1c(O)cc(O)c(Cl)c1CCC(=O)NC1=CC(=O)C(OC)=CC1=O?
A: Kd [12]: 870 nM; Kd (Endoplasmin): 520 nM
